# Assay results: ChEMBL document CHEMBL2202989, “New adamantane phenylalkylamines with σ-receptor binding affinity and anticancer activity, associated with putative antagonism of neuropathic pain” (J Med Chem, 2012)
# pIC50: −log10 of the molar value.
# What was measured:
# [1] = test system: BXPC-3; test: Growth inhibition of human BxPC3 cells after 48 hrs by SRB assay; assay type: functional; settings: BXPC-3, 48 h
# Outline: (§1)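 Cells grown in RPMI 1640 with 5% heat-inactivated FCS, 2 mM L-glutamine and antibiotics, 37 °C, 5% CO2. Seeded at 3500–30000 cells/well and left 24 h before dosing. DMSO solutions added at 10-fold dilutions from 100 to 0.01 μM for 48 h. Cells TCA-fixed and SRB-stained, absorbance read at 540 nm; GI50 derived against the time-zero plate.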
# [2] = Displacement of [3H]1,3-di-otolylguanidine from sigma 2 receptor in rat cerebral cortex membranes; assay type: cell membranes, Membrane
# Outline: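 Rat cerebral cortex membranes incubated with 5 nM [3H]DTG plus 300 nM (+)-pentazocine to mask σ1 sites, together with a range of test concentrations, 2 h at 22 °C in Tris-HCl, pH 7.4. Nonspecific binding defined with 10 μM haloperidol.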
# [3] = Displacement of [3H]batrachotoxin benzoate from Na+ channel after 60 mins by liquid scintillation counting
# Outline: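 Na+ channel site 2 binding: vesicle preparation (150−500 μg protein) incubated 60 min with 20−25 nM [3H]BTX-B and 50 μg Leiurius quinquestriatus venom. Buffer was 130 mM choline chloride, 50 mM HEPES/Tris pH 7.4, glucose, MgSO4, KCl, BSA. Filtered on GF/C with cold washes; scintillation counting. Nonspecific binding defined with 250 μM veratridine.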
# [4] = target: Sigma non-opioid intracellular receptor 1 (Homo sapiens, UniProt Q99720); test: Displacement of [3H]-(+)-pentazocine from sigma 1 receptor in human Jurkat cell membrane; assay type: cell membranes
# Outline: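 Jurkat cell membranes incubated with 8 nM [3H](+)-pentazocine and a range of test concentrations for 2 h at 22 °C in Tris-HCl buffer, pH 7.4. Nonspecific binding defined with 10 μM haloperidol. Run in triplicate.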
# [5] = test system: U-251; test: Growth inhibition of human U251 cells after 48 hrs by SRB assay; assay type: functional; settings: U-251, 48 h; for CC50: read-out: LC50 (the source's name); outline: as §1
# [6] = test system: NHDF; test: (§2) Growth inhibition of human NHDF cells after 48 hrs by SRB assay; assay type: cell-based; settings: nhdf, 48 h; outline: as §1
# [7] = as §2; assay type: cell-based; settings: NHDF cells; outline: as §1
# [8] = test system: HCT-116; test: Growth inhibition of human HCT116 cells after 48 hrs by SRB assay; assay type: functional; settings: HCT-116, 48 h; for CC50: read-out: LC50 (the source's name); outline: as §1
# [9] = test system: MCF7; test: Growth inhibition of human MCF7 cells after 48 hrs by SRB assay; assay type: functional; settings: MCF7, 48 h; for CC50: read-out: LC50 (the source's name); outline: as §1
# [10] = Growth inhibition of human MSC cells after 48 hrs by SRB assay; assay type: cell-based; outline: as §1
# [11] = test system: IGROV-1; test: Growth inhibition of human IGROV1 cells after 48 hrs by SRB assay; assay type: functional; settings: IGROV-1, 48 h; outline: as §1
# [12] = test system: HCT-15; test: Growth inhibition of human HCT15 cells after 48 hrs by SRB assay; assay type: functional; settings: HCT-15, 48 h; for CC50: read-out: LC50 (the source's name); outline: as §1
# [13] = test system: BXPC-3; test: Antitumor activity against human BxPC3 cells xenografted in SCID mouse assessed as tumor growth inhibition at 17 mg/kg, ip administered twice a week for three cycles measured after 3 cycles relative to control; assay type: functional; settings: BXPC-3, ip, route intraperitoneal, read-out: TGI
# Outline: (§3)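 SCID mice bearing BxPC3 pancreatic xenografts, 10 mice per group (20 tumors). Drug dissolved in water for injection, given ip twice a week for three cycles. Controls were untreated and 5% Tween 80 vehicle. Tumor volume measured by caliper twice weekly; reduction reported on termination day. Two-tailed Student's t test.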
# [14] = test system: BXPC-3; test: Antitumor activity against human BxPC3 cells xenografted in SCID mouse assessed as tumor growth inhibition at 35 mg/kg, ip administered twice a week for three cycles measured after 3 cycles relative to control; assay type: functional; settings: BXPC-3, ip, route intraperitoneal, read-out: TGI; outline: as §3
# [15] = test system: OVCAR-5; test: Growth inhibition of human OVCAR5 cells after 48 hrs by SRB assay; assay type: functional; settings: OVCAR-5, 48 h; outline: as §1
# [16] = test system: DU-145; test: Growth inhibition of human DU145 cells after 48 hrs by SRB assay; assay type: functional; settings: DU-145, 48 h; for CC50: read-out: LC50 (the source's name); outline: as §1
# [17] = test system: PC-3; test: Growth inhibition of human PC3 cells after 48 hrs by SRB assay; assay type: functional; settings: PC-3, 48 h; for CC50: read-out: LC50 (the source's name); outline: as §1
# [18] = test system: MIA PaCa-2; test: Growth inhibition of human MIAPaCa2 cells after 48 hrs by SRB assay; assay type: functional; settings: MIA PaCa-2, 48 h; for CC50: read-out: LC50 (the source's name); outline: as §1
# [19] = test system: HL-60(TB); test: Growth inhibition of human HL-60(TB) cells after 48 hrs by SRB assay; assay type: functional; settings: HL-60, 48 h
# Outline: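 Cells kept in RPMI 1640 with 5% FCS at 37 °C, 5% CO2, and seeded 24 h before dosing. Compound given from DMSO at 10-fold dilutions, 100 to 0.01 μM, for 48 h. Cells fixed with TCA, stained with SRB, absorbance read at 540 nm. GI50 taken from a time-zero plate.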
# [20] = (§4) Growth inhibition of human HUVEC cells after 48 hrs by SRB assay; assay type: cell-based; settings: HUVEC cells; outline: as §1
# [21] = test system: SK-HEP1; test: Growth inhibition of human SKHEP1 cells after 48 hrs by SRB assay; assay type: functional; settings: SK-HEP1, 48 h; for CC50: read-out: LC50 (the source's name); outline: as §1
# [22] = test system: BXPC-3; test: Antitumor activity against human BxPC3 cells xenografted in SCID mouse assessed as tumor growth inhibition at 70 mg/kg, ip administered twice a week for three cycles measured after 3 cycles relative to control; assay type: functional; settings: BXPC-3, ip, route intraperitoneal, read-out: TGI
# Outline: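 BxPC3 xenografts were grown in SCID mice from inocula of 10^6 exponentially growing cells, with 10 mice (20 tumors) per group. Treatment started ip once tumors averaged about 100 mm3. The test agent was given in 5% Tween 80 and gemcitabine in water for injection. Tumor volume was measured by caliper twice weekly and %ΔT/ΔC was computed; two-tailed Student's t test.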
# [23] = test system: HUVEC; test: as §4; assay type: cell-based; settings: huvec, 48 h; outline: as §1
# [24] = read-out: LC50 (the source's name)
# Chain of Sigma non-opioid intracellular receptor 1 (Q99720 whole entry): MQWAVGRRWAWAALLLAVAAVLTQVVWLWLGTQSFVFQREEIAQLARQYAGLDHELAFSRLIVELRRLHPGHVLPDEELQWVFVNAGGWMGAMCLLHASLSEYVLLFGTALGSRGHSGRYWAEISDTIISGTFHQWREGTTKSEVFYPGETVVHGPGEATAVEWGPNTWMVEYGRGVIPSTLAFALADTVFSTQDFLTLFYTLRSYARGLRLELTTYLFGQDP
compound,measurement,setting,value
c1ccc(CN2CCN(CCCc3ccc(C(c4ccccc4)C45CC6CC(CC(C6)C4)C5)cc3)CC2)cc1 (centres undefined),GI50,[1],36.8 µM
same,LC50,[1],0.1 µM
same,TGI,[1],100 µM
same,pIC50,[2],7.55
same,pIC50,[3],7.94
same,pIC50,[4],7.44
same,GI50,[5],36.4 µM
same,TGI,[5],79.1 µM
same,CC50,[5],0.1 µM
same,LC50,[6],100 µM
same,TGI,[6],100 µM
same,GI50 at 48 h,[7],39.5 µM
same,GI50,[8],7.72 µM
same,TGI,[8],39.7 µM
same,CC50,[8],0.0829 µM
same,GI50,[9],6.76 µM
same,TGI,[9],61.7 µM
same,CC50,[9],0.1 µM
O=c1[nH]cc(F)c(=O)[nH]1 [FLUOROURACIL],TGI,[10],1 µM
same,GI50,[11],8.12 µM
same,TGI,[11],100 µM
same,CC50,[11]; [24],0.1 µM
same,GI50,[12],21.1 µM
same,TGI,[12],100 µM
same,CC50,[12],0.1 µM
same,GI50,[1],2.9 µM
same,TGI,[1],8.4 µM
same,inhibition in vivo at 17 mg/kg,[13],23.7%
same,inhibition in vivo at 35 mg/kg,[14],36.7%
same,GI50,[15],26.4 µM
same,TGI,[15],100 µM
same,CC50,[15]; [24],0.1 µM
same,GI50,[16],20 µM
same,TGI,[16],100 µM
same,CC50,[16],0.1 µM
same,GI50,[5],69.6 µM
same,TGI,[5],100 µM
same,CC50,[5],0.1 µM
same,GI50,[17],10.5 µM
same,TGI,[17],100 µM
same,CC50,[17],0.1 µM
same,GI50,[18],30.6 µM
same,TGI,[18],100 µM
same,CC50,[18],0.1 µM
same,GI50,[19],0.1 µM
same,TGI,[19],0.1 µM
same,CC50,[19]; [24],0.1 µM
same,TGI,[6],100 µM
same,GI50 at 48 h,[7],62 µM
same,GI50 at 48 h,[20],3.6 µM
same,GI50,[8],8.8 µM
same,TGI,[8],100 µM
same,CC50,[8],0.1 µM
same,GI50,[21],7.6 µM
same,TGI,[21],100 µM
same,CC50,[21],0.1 µM
same,GI50,[9],14.5 µM
same,TGI,[9],100 µM
same,CC50,[9],0.1 µM
Nc1ccn([C@@H]2O[C@H](CO)[C@@H](O)C2(F)F)c(=O)n1 [GEMCITABINE],inhibition in vivo at 70 mg/kg,[22],38.1%
same,GI50,[1],3.64 µM
same,TGI,[1],9.05 µM
same,GI50,[18],35.8 µM
same,TGI,[18],100 µM
same,CC50,[18],0.1 µM
c1ccc(C(c2ccc(CCCN3CCCCC3)cc2)C23CC4CC(CC(C4)C2)C3)cc1 (centres undefined),TGI,[10],1.93 µM
same,GI50,[12],3.89 µM
same,TGI,[12],6.78 µM
same,CC50,[12],0.00968 µM
same,GI50,[1],3.78 µM
same,LC50,[1],0.00917 µM
same,TGI,[1],6.47 µM
same,pIC50,[2],7.89
same,pIC50,[3],< 7.00
same,pIC50,[4],7.91
same,GI50,[16],5.18 µM
same,TGI,[16],8.17 µM
same,CC50,[16],0.0112 µM
same,GI50,[5],4.61 µM
same,TGI,[5],7.19 µM
same,CC50,[5],0.00977 µM
same,GI50,[17],3.92 µM
same,TGI,[17],7.32 µM
same,CC50,[17],0.0107 µM
same,LC50,[6],9.47 µM
same,TGI,[6],6.15 µM
same,GI50 at 48 h,[7],2.83 µM
same,LC50,[23],9.18 µM
same,TGI,[23],6.23 µM
same,GI50 at 48 h,[20],3.27 µM
same,GI50,[8],3.37 µM
same,TGI,[8],5.99 µM
same,CC50,[8],0.00861 µM
same,GI50,[21],3.25 µM
same,TGI,[21],5.97 µM
same,CC50,[21],0.00868 µM
same,GI50,[9],2.41 µM
same,TGI,[9],6.07 µM
same,CC50,[9],0.00963 µM
